Assay outcomes: PubChem BioAssay, several laboratories
Only some compounds are listed: those with a hit (about 2% of all), similar ones and a draw of the others.
PLCb3 inh: PLC-beta3 (human) inhibition, primary screen; inhibition, % at 12.2 µM; Purified PLC-beta3, fluorogenic substrate, fluorescence; AID 720704; Q01970; actives 0.18% (n = 370,000); in the data active means inhibition above about 11%;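 further: 0% = median of compound wells on plate and 100% = full blocker control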
PLCg1 inh: PLC-gamma1 (human) inhibition, primary screen; P19174; purified PLC-gamma1, fluorogenic substrate, fluorescence; inhibition, % at 12.2 µM; actives 0.84% (n = 370,000)
Target sequence (P19174 whole entry, looked up): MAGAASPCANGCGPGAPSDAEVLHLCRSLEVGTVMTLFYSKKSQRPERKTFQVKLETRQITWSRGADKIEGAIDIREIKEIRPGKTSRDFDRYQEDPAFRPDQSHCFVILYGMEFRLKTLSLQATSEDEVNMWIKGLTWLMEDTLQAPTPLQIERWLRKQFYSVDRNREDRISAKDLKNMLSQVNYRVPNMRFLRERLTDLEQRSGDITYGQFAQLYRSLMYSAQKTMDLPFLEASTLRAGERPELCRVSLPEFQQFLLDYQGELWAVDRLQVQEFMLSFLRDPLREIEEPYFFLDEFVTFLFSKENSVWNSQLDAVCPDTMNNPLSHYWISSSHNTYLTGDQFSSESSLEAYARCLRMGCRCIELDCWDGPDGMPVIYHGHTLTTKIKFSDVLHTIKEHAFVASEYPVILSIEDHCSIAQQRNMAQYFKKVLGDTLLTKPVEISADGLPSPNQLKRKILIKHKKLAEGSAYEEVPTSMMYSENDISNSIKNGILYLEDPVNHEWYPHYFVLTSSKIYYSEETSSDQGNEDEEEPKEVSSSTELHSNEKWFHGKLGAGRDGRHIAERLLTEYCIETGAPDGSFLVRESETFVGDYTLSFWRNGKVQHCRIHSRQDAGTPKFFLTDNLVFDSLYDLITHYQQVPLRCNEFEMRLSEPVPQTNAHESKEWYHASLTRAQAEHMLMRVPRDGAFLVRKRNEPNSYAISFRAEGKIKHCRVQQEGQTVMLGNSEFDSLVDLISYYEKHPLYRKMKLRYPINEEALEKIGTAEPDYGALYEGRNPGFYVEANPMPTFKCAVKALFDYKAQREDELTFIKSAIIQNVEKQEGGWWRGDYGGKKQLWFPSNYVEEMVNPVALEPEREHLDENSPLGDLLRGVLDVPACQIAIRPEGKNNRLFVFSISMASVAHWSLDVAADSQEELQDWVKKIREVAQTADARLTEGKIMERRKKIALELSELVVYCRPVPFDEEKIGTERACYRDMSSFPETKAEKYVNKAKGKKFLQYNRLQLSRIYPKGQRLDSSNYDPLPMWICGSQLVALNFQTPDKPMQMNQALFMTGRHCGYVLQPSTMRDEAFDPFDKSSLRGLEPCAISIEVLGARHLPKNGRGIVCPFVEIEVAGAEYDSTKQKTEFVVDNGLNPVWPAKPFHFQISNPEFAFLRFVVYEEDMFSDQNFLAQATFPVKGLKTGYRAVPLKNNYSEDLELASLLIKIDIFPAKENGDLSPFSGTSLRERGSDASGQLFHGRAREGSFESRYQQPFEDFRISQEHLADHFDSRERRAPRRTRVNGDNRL
PvdQ inh: P. aeruginosa PvdQ acylase inhibition | purified PvdQ acylase, fluorescence plate reader | inhibition, % at 10 µM | actives 0.063% (n = 340,000) | AID 488965; in the data active means inhibition above about 30%, passing the limit was not always enough;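 further: 0% = vehicle neutral wells and 100% = reference inhibitor wells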
VIM-2 inh: inhibitors of Pseudomonas aeruginosa VIM-2 metallo-beta-lactamase; purified VIM-2, nitrocefin hydrolysis, epi-absorbance fluorescence; inhibition, % at 5.6 µM; actives 0.89% (n = 290,000); AID 1527;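 active means inhibition above the mean of all tested compounds plus 3 SD, cutoff set per screening run, cut at about 7.5% in these data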;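 further: red hydrolysis product quenches plate fluorescence so inhibitors raise well fluorescence; 0% = enzyme with DMSO and 100% = DMSO without enzyme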
IMP-1 inhibitor: blocks Pseudomonas aeruginosa IMP-1 metallo-beta-lactamase | AID 1556 | purified IMP-1, nitrocefin hydrolysis, epi-absorbance fluorescence | inhibition, % at 5.6 µM | actives 0.45% (n = 290,000);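 active means inhibition above the mean plus 3 SD of all compounds in the same screening run, cut at about 4.5% in these data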;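 further: 0% = IMP-1 with DMSO and 100% = DMSO wells lacking enzyme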
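Assay system: purified IMP-1; Quantity: IMP-1 0.2 nM before substrate addition; Medium: HEPES buffer pH 7.1 with ZnSO4 and Brij 35; Incubation: 15 min enzyme–compound preincubation, then 25 min nitrocefin reaction, 25 °C; Signal: fluorescence quenching readout, ex 480/em 530 nm; Controls: DMSO with and without IMP-1; Repeats: singlicate testing.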
PLCg1 ctr: inhibits human PLC-gamma1 in PLC-beta3 counter-screen | inhibition, % at 12.3 µM | shares compounds with PLCg1 inh | actives 3.1% (n = 3,300) | purified PLC-gamma1, fluorogenic substrate, fluorescence
PLCbeta3 conf: human PLC-beta3 inhibition, confirmation. actives 1% (n = 3,300). purified PLC-beta3, fluorogenic substrate fluorescence. shares compounds with PLCg1 inh. inhibition, % at 12.3 µM; in the data active means inhibition above about 11%
Numbers without * were called inactive. Unless noted, no stated cut-off is given here; in the data, active means inhibition above about 9.5%; inactive means the rest.

Screening c1ccc2c(c1)OC(CCCN1CCCCC1)c1ccccc1S2 (stereo unspecified) returned PLCb3 inh 4, PLCg1 inh 11*, PvdQ inh -3, VIM-2 inh -3, IMP-1 inhibitor -5, PLCg1 ctr -4 and PLCbeta3 conf 1.
Screening CC1CCN(C(=O)CN2C(=O)NC(c3ccccc3)(c3ccccc3)C2=O)CC1 returned PLCb3 inh 2, PLCg1 inh 13*, PvdQ inh -10, PLCg1 ctr -6 and PLCbeta3 conf -1.
For CCC(=O)NC(=S)Nc1cccc(NC(=O)c2ccccc2C)c1 the results were PLCb3 inh 4, PLCg1 inh 3, PvdQ inh -3, VIM-2 inh 0 and IMP-1 inhibitor 0.
Cn1c(CCN2CCCCC2)nc2cc([N+](=O)[O-])ccc21 was read as PLCb3 inh 6, PLCg1 inh 4, PvdQ inh 1, VIM-2 inh 0 and IMP-1 inhibitor -2.
`O=C(c1ccc([N+](=O)[O-])cc1)N(Cc1ccccc1)Cc1ccccc1` gave PLCb3 inh 10, PLCg1 inh 10*, PvdQ inh -11, PLCg1 ctr 0 and PLCbeta3 conf 6.
`C/C(=N/NC(=O)c1cccs1)c1ccc(NC(=O)COc2ccc(Cl)cc2Cl)cc1` gave PLCb3 inh 12*, PLCg1 inh 0, PvdQ inh -3, VIM-2 inh -4, IMP-1 inhibitor -2, PLCg1 ctr -28 and PLCbeta3 conf -28.
`CC(=O)NC(c1cccc(F)c1)c1nc(/C=C/c2ccccc2)cs1` (stereo unspecified) gave PLCb3 inh 8, PLCg1 inh 10*, PLCg1 ctr -8 and PLCbeta3 conf -6.
Screening Cc1nc([N+](=O)[O-])c(Br)n1CC(=O)c1ccc(Cl)cc1 returned PLCb3 inh 1, PLCg1 inh 9.7*, PvdQ inh -4, VIM-2 inh -2, IMP-1 inhibitor -4, PLCg1 ctr 2 and PLCbeta3 conf 0.
CCC(C(=O)NCCCN1CCN(C)CC1)n1nc(C)c2sc3ccccc3c2c1=O (stereo unspecified) was read as PLCb3 inh -13, PLCg1 inh 9.6*, PvdQ inh -7, VIM-2 inh 0, IMP-1 inhibitor -3, PLCg1 ctr -3 and PLCbeta3 conf -4.
Screening CCOC(=O)c1c(NC(=O)CSc2nnc(C)o2)sc(C)c1C returned PLCb3 inh -2, PLCg1 inh 9.7*, PvdQ inh -2, VIM-2 inh 2, IMP-1 inhibitor -1, PLCg1 ctr -4 and PLCbeta3 conf -1.
Screening COc1ccc(S(=O)(=O)N2CCOCC2)cc1C(=O)Nc1cccc(C(=O)NC2CC2)c1 returned PLCb3 inh -2 and PLCg1 inh 0.
Screening CCOc1cccc(N(C(=O)C2COc3ccccc3O2)C(C(=O)NC2CCCCC2)c2ccc(O)cc2)c1 (stereo unspecified) returned PLCb3 inh 11*, PLCg1 inh 8, PvdQ inh -19, VIM-2 inh -2, IMP-1 inhibitor -1, PLCg1 ctr -3 and PLCbeta3 conf 0.
COc1ccc(CNCCS(=O)(=O)NCc2ccccc2)cc1 was read as PLCb3 inh 2, PLCg1 inh -2 and PvdQ inh -17.
Screening CC(=O)N1CCC(N(CCCOC(C)C)C(=O)Nc2ccc(C)c(C)c2)CC1 returned PLCb3 inh 0, PLCg1 inh 1, PvdQ inh -3, VIM-2 inh -2 and IMP-1 inhibitor 0.
Screening COc1ccccc1C(=O)NC(C)c1ccc(-n2ccnc2)cc1 (stereo unspecified) returned PLCb3 inh 0, PLCg1 inh 1, PvdQ inh 10, VIM-2 inh 1 and IMP-1 inhibitor -6.
`c1ccc([C@H]2CNCCN2CCc2cccc3ccccc23)cc1` gave PLCb3 inh 5, PLCg1 inh 12*, PvdQ inh -2, PLCg1 ctr -5 and PLCbeta3 conf -3.
Cc1ccc(C(=O)N(C)[C@H]2C[C@H]3c4[nH]c5c(-c6ccc7c(c6)OCO7)cccc5c4CCN3C[C@H]2[C@H](C)O)cc1 was read as PLCb3 inh -2 and PLCg1 inh -5.
For O=[N+]([O-])c1ccc(-n2cccn2)c(-c2nn[nH]n2)c1 the results were PLCb3 inh 2, PLCg1 inh 1, PvdQ inh -12, VIM-2 inh -1 and IMP-1 inhibitor -1.
CC1CCCN(C(=O)COC(=O)COc2ccc(C#N)cc2)C1 (stereo unspecified) was read as PLCb3 inh -8, PLCg1 inh 2 and PvdQ inh -1.
COC(=O)[C@]12C[C@H](CC(=O)NCC3CCCCC3)C(=O)N(Cc3ccc(Cl)cc3Cl)C1=C[C@H](COCc1ccccc1)O[C@@H]2C was read as PLCb3 inh 1 and PLCg1 inh 0.
For O=c1c2c(-c3ccccc3)csc2nc2c3ccccc3c(NCCN3CCOCC3)nn12 the results were PLCb3 inh inactive, PLCg1 inh -419, PvdQ inh -23, VIM-2 inh 6 and IMP-1 inhibitor 0.
O=S1(=O)c2ccc(N3CCN(Cc4ccccc4F)CC3)cc2Oc2ccccc2CN1Cc1cn(Cc2ccc(C(F)(F)F)cc2)nn1 was read as PLCb3 inh -2 and PLCg1 inh -1.
For COc1cccc(-c2ccc3c(c2)[C@@H]2C[C@H]4[C@@H](CN2CC3)[C@H](C)ON4C)c1 the results were PLCb3 inh -7 and PLCg1 inh -5.
`CCCC(=O)Nc1ccc(C)c(O)c1` gave PLCb3 inh 5, PLCg1 inh 2, PvdQ inh 4, VIM-2 inh -2 and IMP-1 inhibitor -6.
`C[N+](C)(C)CCOC(N)=O` gave PLCb3 inh 0, PLCg1 inh 11*, PvdQ inh -6, PLCg1 ctr -7 and PLCbeta3 conf -1.
For O=C(CCn1nnc(-c2cccs2)n1)NCc1ccco1 the results were PLCb3 inh 2 and PLCg1 inh 1.
For CC(O)CNCCCOc1ccc(Cl)cc1C(C)(C)C (stereo unspecified) the results were PLCb3 inh 1, PLCg1 inh 12*, PvdQ inh -7, VIM-2 inh -3, IMP-1 inhibitor -1, PLCg1 ctr -4 and PLCbeta3 conf 3.
Cc1cc(NC(=O)CSc2nnc(-c3cccs3)n2N)no1 was read as PLCb3 inh 3, PLCg1 inh 9.9*, PvdQ inh -14, VIM-2 inh -2, IMP-1 inhibitor -2, PLCg1 ctr -3 and PLCbeta3 conf -6.
Cc1ccc(Cl)cc1N1CCN(C(=O)CCCn2c(=O)c3cccn3c3cccnc32)CC1 was read as PLCb3 inh -6, PLCg1 inh 10*, PvdQ inh -13, VIM-2 inh -1 and IMP-1 inhibitor -2.
For CNC(=S)N/N=C/c1ccc(-c2cc([N+](=O)[O-])ccc2Cl)o1 the results were PLCb3 inh 2, PLCg1 inh -2, PvdQ inh -1, VIM-2 inh -1 and IMP-1 inhibitor -2.
